Beta cell apopt – inhibitors of cytokine-induced beta cell apoptosis, primary screen, luminescence; INS-1E cytokine-induced death, ATP luminescence, 48 h; percent of positive-control rescue, neutral wells zero; protection from apoptosis, % (no concentration beside the values); 300,000 tested, 0.8% active;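 active = Every replicate reaches about 75%, or at least half do and their mean reaches it too, limit read from the data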;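 also: 0% = cytokine-treated negative control wells and 100% = positive control rescue; higher means more ATP so stronger rescue from cytokine killing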
ANO1 activ – TMEM16A chloride channel activators or potentiators, primary screen, cell-based, HTS; 340,000 tested, 0.3% active; B-score at 10 µM; AID 623877, 2012; HEK293 TMEM16A/YFP-H148Q/I152L, iodide quench fluorescence; hits give low values;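 active = fluorescence-ratio B-score plate-corrected deviation score at least 3 library SD below zero, with starting fluorescence score within 5 deviations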;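 also: channel opened by trigger with iodide after compound preincubation; score built on the fluorescence ratio of max minus min over baseline; more negative score means more quench and so TMEM16A activation or potentiation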
Target sequence (Q8BHY3 whole entry, looked up): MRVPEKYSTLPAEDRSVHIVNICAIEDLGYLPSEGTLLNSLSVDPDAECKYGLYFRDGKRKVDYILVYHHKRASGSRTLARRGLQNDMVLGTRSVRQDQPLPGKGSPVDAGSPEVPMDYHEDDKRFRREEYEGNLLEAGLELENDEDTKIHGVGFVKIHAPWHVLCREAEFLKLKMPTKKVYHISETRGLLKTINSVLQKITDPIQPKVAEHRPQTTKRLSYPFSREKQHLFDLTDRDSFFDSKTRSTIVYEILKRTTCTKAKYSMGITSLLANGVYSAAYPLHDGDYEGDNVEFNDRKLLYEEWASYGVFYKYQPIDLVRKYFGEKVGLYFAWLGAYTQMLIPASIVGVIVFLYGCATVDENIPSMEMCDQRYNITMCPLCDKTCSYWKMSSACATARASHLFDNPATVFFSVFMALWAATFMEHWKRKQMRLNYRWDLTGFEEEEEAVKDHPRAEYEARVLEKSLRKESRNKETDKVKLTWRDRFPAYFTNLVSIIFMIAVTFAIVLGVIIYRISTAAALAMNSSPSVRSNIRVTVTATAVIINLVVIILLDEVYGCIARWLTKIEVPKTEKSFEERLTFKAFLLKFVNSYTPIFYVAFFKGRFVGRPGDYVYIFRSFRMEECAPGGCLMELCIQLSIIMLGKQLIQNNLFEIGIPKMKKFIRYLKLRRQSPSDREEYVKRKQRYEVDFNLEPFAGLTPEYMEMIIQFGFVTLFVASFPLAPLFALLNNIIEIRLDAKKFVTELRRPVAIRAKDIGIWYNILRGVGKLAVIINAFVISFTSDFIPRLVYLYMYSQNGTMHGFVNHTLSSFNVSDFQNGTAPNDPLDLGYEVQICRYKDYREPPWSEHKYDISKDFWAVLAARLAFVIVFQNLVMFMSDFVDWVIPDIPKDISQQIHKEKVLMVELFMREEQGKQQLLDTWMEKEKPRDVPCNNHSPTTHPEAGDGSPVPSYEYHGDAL
TMEM16A inh – TMEM16A chloride channel inhibitors, primary screen, cell-based, HTS; HEK293 TMEM16A/YFP iodide influx fluorescence, ionomycin; 310,000 tested, 1.2% active; normalized B-score (activity score, 25-100; higher = stronger inhibition) at 10 µM; Anoctamin-1 (Mus musculus), Q8BHY3;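 active = ratio plate-corrected score three or more library SD toward inhibition, starting fluorescence score within five deviations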;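 also: score derived from kinetic fluorescence span divided by baseline fluorescence per well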
MC4R ag barr – MC4R agonists recruiting beta-arrestin, primary screen, cell-based, luminescence, agonist arm of biased-ligand search; AID 540308, 2011; activation, % at 8.9 µM; U2OS MC4R beta-arrestin complementation; percent of melanotan II response, DMSO zero; 360,000 tested, 0.98% active;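 active = activation above a per-plate cutoff, the mean activation of sample wells on that plate plus 3 SD, cut at about 8% in these data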
MC4R antagonist – MC4R antagonists of cAMP signaling, primary screen, cell-based, TR-FRET, antagonist arm of biased-ligand search; Melanocortin receptor 4 (Homo sapiens), P32245; MC4R-expressing cells, MTII-stimulated cAMP, LANCE TR-FRET; inhibition, % at 6.5 µM; 360,000 tested, 0.48% active; AID 540295, 2011;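 active = inhibition above its plate's cutoff, the mean of tested wells on that plate plus 3 SD, cut at about 29% in these data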;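 also: 0% = Melanotan II alone and 100% = Melanotan II plus saturating MCL0020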
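Material – human MC4R-expressing U2OS cells · Repeats – no replicates · Detection – TR-FRET with Eu-cAMP and labeled anti-cAMP, 671 nm · Times – compound 30 min, challenge 1 h, detection 1 h · Compound – single nominal compound dose of 6.5 µM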
CSC inhib – cancer stem cell viability inhibitors, primary screen, luminescence. cancer stem cell-like cells viability. inhibition, % at 7.5 µM. 300,000 tested, 1.1% active. AID 2717, 2010; in the data active = inhibition above about 75%; tested in HMLE shEcad cells
Starred values were filed as active, the others as inactive; i = inactive; ? = inconclusive; · = no result given. Only some compounds are listed: those with a hit (about 3.8% of all), similar ones and a draw of the others.

SMILES	Beta cell apopt	ANO1 activ	TMEM16A inh	MC4R ag barr	MC4R antagonist	CSC inhib
CC(=O)Oc1ccccc1N(C(C)=O)S(=O)(=O)c1ccc2ccccc2c1	·	i	i	-3.2	13.8	11.7
CCCc1nc2cc(Cl)c([N+](=O)[O-])cc2o1	0.6	i	100*	-3.0	3.8	6.7
COc1cccc(/C=N/Nc2ncnc3scc(-c4ccccc4)c23)c1O	103.0*	i	i	-4.4	4.2	111.0*
COc1cccc(OCCSc2nc(N)cc(N)n2)c1	22.4	i	25*	-2.4	-2.6	5.3
N#Cc1ccccc1S(=O)(=O)N1CCN(C(=O)CCC2CCCC2)CC1	1.7	-23.4*	·	-2.0	0.9	-2.8
Cc1c(CCOC(=O)CC23CC4CC(CC(C4)C2)C3)sc[n+]1CC(=O)c1ccccc1	26.4	i	i	1.6	-10.7	100.0*
CCOc1ccc(CCNC(=O)c2cccc(-n3cnnn3)c2)cc1OCC	3.3	i	·	-0.6	4.1	·
COc1ccc2nc(SCCOC(=O)Nc3ccc(Cl)cc3)nc(C)c2c1	-0.2	i	25*	1.3	-3.1	39.2
CCCCc1ccc(NC(=S)NCc2cccs2)cc1	1.8	i	100*	1.1	9.7	13.7
O=C(Cn1[nH]c(=O)c2ccccc2c1=O)Nc1cccc(S(=O)(=O)N2CCCCCC2)c1	·	i	100*	-1.0	4.9	·
CC(=O)NC(c1ccc2ccccc2c1)c1ccc2cccnc2c1O (stereo unspecified)	·	i	i	0.6	16.0	102.4*
COc1ccc(OC)c(-c2csc(N(CC3CCCO3)C(=O)C3CCCCC3)n2)c1 (stereo unspecified)	3.1	i	i	-1.3	8.2	77.9*
COc1ccc(C(NC(C)=O)c2ccc3cccnc3c2O)c(OC)c1 (stereo unspecified)	108.8*	i	i	2.6	0.8	45.1
O=C(Nc1ccc(Cl)c(C(F)(F)F)c1)NC1CC2CCCC(C1)N2Cc1ccccc1 (stereo unspecified)	49.9	·	100*	·	·	?
CN(C)c1ccc(NS(=O)(=O)c2cc(Cl)ccc2Cl)cc1	-0.3	i	i	-3.3	0.1	23.6
C[C@@]12C(=O)OC(=O)[C@]1(C)C1CCC2O1	78.9*	i	i	-1.3	11.8	109.2*
COCCNC(=O)C1(C)CCN(Cc2ccc3ccccc3c2Br)C1 (stereo unspecified)	·	·	·	-1.6	3.0	·
O=C(Nc1ccccc1)Nc1ccc(O)c2ccccc12	11.4	i	i	·	·	97.5*
CCc1ccccc1NC(=O)CN1CCN(C(=O)CNC(=O)c2ccc(N3CCCC3=O)cc2)CC1	-8.3	i	·	0.0	-6.7	-2.8
COc1ccc(CCNC(=O)C/C(C)=N/NC(=O)COc2ccc(C)cc2Br)cc1OC	0.0	i	i	3.0	2.4	·
COc1ccc(C2/C(=C(/O)c3ccc(Br)cc3)C(=O)C(=O)N2C)cc1OC (stereo unspecified)	-4.8	i	i	0.5	-4.5	-4.5
CCCNC(=O)N1CCN(S(=O)(=O)c2ccc3c(c2)OCCO3)CC1	-7.4	i	·	-1.2	17.4	·
Cc1nn(C)c2ncc(C(=O)c3cc(F)ccc3O)cc12	-1.7	i	i	1.7	12.5	-11.4
O=C1N/C(=N\N=C\c2ccccn2)SC1Cc1cccc(SC(F)F)c1 (stereo unspecified)	63.1	i	i	-5.5	-1.1	111.2*
O=C1NC(=O)C2(CCCC2c2ccccc2)N1 (stereo unspecified)	·	i	·	-1.7	-4.8	·
COc1ccc(CN2CCN(c3cccc(C)c3C)CC2)cc1OC	9.5	i	i	-2.0	5.5	-4.9

Screens: PubChem, several laboratories
